From ChEMBL document CHEMBL1157524, “Synthesis and SAR of a mGluR5 allosteric partial antagonist lead: unexpected modulation of pharmacology with slight structural modifications to a 5-(phenylethynyl)pyrimidine scaffold” (Bioorg Med Chem Lett, 2008) come the findings set out here.

Structures are written as SMILES.

Test [1] addresses T1, Metabotropic glutamate receptor 5 (Rattus norvegicus, UniProt P31424). In words: Activity at rat mGluR5 expressed in HEK293A cells. The class given is cell-based, HEK293-A.
The target in test [2] is T1, Metabotropic glutamate receptor 5. In words: (§1) Antagonist activity at rat mGluR5 expressed in HEK293A cells assessed as inhibition of glutamate-induced calcium fluorescence. Format: functional, cell-based, HEK293-A.
Test [3] has as its target Metabotropic glutamate receptor 5 (Rattus norvegicus) (UniProt P31424). The description is as §1. The conditions noted are these: HEK293-A. Details: concentration or dose not given beside the values. Format: functional, cell-based.
Test [4] has the same target. In words: Induction of rat mGluR5 activation expressed in HEK293A cells assessed as maximal response in presence of glutamate. The class given is cell-based. The following applies: HEK293-A. An outline of the steps:
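Potentiator mode in rat mGluR5 HEK293A cells loaded with Fluo4-AM (4.0 µM, 45 min, 37 °C) in HBSS/20 mM Hepes/2.5 mM probenecid, pH 7.4. Compound added at 19 s, then submaximal glutamate (150–165 nM) at 109 s. Calcium fluorescence read and compared with maximal glutamate response. Vehicle 0.3% DMSO. Triplicate on three days.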

The target in test [5] is T1, Metabotropic glutamate receptor 5. In words: Displacement of [3H]methoxy-PEPy from rat mGluR5 expressed in HEK293A cells. The class given is cell-based, HEK293-A. Summed up:
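Membranes from HEK293A cells with rat mGluR5 were incubated with 2 nM (final) [³H]methoxy-PEPy in 50 mM Tris, 0.9% NaCl, pH 7.4. Incubation was 60 min at room temperature with shaking. Bound ligand was separated by GF/B filtration with four buffer washes and counted by scintillation. MPEP defined nonspecific binding. Triplicate on three days.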
On the technique in general: Displacement assays read how much labelled ligand stays bound in the presence of the test substance.

T1 sequence (P31424 whole entry): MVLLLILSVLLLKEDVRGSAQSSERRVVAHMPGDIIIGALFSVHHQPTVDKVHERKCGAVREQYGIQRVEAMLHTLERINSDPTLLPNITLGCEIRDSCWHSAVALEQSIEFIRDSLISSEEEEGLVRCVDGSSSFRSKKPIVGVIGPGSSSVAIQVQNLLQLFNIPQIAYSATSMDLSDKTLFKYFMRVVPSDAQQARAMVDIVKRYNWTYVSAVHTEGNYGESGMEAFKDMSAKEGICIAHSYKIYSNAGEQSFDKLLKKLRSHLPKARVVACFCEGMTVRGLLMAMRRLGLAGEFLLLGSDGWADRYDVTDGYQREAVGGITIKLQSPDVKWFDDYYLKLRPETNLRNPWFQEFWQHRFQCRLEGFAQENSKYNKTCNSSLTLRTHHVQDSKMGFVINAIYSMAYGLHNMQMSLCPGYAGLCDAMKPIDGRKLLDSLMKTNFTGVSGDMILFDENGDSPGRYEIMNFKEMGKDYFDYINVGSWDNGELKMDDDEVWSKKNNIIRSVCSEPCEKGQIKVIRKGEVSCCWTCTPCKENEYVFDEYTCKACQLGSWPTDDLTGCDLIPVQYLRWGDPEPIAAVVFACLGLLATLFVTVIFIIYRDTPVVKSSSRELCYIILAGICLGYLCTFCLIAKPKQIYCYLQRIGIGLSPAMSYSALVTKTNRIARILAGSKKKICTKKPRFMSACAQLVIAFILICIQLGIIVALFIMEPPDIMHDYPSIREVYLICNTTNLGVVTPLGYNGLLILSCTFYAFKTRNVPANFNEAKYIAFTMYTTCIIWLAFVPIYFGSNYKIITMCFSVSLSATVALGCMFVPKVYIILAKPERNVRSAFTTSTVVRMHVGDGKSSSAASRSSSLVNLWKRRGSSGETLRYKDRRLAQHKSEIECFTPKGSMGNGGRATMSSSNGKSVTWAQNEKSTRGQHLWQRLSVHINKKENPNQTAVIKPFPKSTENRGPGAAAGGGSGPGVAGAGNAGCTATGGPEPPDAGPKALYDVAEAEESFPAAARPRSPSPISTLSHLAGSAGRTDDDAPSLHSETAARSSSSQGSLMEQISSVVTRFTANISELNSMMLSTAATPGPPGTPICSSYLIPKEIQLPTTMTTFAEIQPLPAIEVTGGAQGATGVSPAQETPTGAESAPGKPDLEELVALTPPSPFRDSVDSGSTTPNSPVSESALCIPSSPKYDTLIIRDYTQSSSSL
Metabotropic glutamate receptor 5 (Rattus norvegicus), sequence (P31424 21-1203 limits assumed): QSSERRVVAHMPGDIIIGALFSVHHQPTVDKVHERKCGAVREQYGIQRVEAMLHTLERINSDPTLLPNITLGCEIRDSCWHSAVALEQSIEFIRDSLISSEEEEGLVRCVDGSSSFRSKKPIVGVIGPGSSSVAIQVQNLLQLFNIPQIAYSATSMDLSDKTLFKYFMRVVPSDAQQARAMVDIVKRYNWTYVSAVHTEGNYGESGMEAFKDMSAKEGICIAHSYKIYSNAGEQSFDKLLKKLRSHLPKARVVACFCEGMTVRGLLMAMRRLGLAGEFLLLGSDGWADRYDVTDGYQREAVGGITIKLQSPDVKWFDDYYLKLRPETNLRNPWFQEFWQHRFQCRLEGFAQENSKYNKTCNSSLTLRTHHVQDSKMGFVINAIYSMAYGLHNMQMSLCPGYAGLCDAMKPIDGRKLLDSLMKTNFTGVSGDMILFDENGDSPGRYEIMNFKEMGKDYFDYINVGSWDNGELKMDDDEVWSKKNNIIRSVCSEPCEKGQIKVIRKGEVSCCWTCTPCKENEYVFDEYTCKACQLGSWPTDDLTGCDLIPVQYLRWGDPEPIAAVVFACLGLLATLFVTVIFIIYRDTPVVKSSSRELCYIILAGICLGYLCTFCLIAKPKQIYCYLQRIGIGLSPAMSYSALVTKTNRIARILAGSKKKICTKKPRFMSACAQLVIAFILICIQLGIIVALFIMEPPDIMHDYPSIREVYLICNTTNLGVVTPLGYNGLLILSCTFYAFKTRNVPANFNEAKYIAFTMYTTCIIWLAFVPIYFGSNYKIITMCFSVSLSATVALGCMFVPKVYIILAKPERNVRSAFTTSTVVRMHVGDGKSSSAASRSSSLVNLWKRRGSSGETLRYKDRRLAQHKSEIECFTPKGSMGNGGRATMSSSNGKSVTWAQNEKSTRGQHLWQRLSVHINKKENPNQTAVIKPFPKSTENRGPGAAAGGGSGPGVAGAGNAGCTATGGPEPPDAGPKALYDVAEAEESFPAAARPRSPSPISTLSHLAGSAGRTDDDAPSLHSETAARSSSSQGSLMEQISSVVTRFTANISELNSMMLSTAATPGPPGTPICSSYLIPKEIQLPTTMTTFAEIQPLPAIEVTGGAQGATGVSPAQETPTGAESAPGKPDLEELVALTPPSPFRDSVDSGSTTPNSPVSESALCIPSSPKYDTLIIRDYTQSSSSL

For `CCc1ccc(C#Cc2cncnc2)cc1`, the midpoint of the response in test [1], the EC50, lay at 18800 nM.

`Clc1cccc(C#Cc2cncnc2)c1`: in test [2], the IC50 stood at 34 nM. For the same molecule, in test [3], the Activity is 100%.

`COc1cccc(C#Cc2ccc(C)cn2)c1`: the Activity in test [3] turned out to be 50%.

Turning to `Fc1cc(F)cc(C#Cc2cncnc2)c1`, the IC50 in test [2] turned out to be 6400 nM. Moreover, in test [3], the Activity was found to be 100%.

In the case of `O=C(Nc1cccc(F)c1)c1cccc(Cl)c1`, in test [2], the EC50 amounted to 297 nM. Besides, the Activity in test [3] amounted to 58%.

As for `C(#Cc1cncnc1)c1ccc(-c2ccccc2)cc1`, in test [2], the IC50 came out at 7800 nM. The Activity in test [3] is 100%.

For the molecule `O=C(Nc1ccc(Cl)cc1CN1C(=O)c2ccccc2C1=O)c1ccccc1O`, the Activity in test [4] is less than 70%.

Take `N#Cc1cccc(C(=O)Nc2cc(-c3ccccc3)nn2-c2ccccc2)c1`: the Activity in test [4] was less than 70%.

For the molecule `Cc1ccc(C)c(C#Cc2cncnc2)c1`, the IC50 in test [2] worked out at 11200 nM. Besides, in test [3], the Activity was determined as 58%.

In turn, `C(#Cc1cncnc1)c1ccccc1` returned a Ki in test [5] of 126 nM. The IC50 in test [2] stood at 480 nM. Also, the Activity in test [3] was 71%.

`Clc1ccc(C#Cc2cncnc2)cc1` came in with an EC50 in test [1] of 3900 nM.

For `FC(F)(F)c1cccc(C#Cc2cncnc2)c1`, the IC50 in test [2] came out at 450 nM. The Activity in test [3] was determined as 100%.

The molecule `O=Cc1ccc(C#Cc2cncnc2)cc1` showed an EC50 in test [1] of 7900 nM.

Turning to `Fc1cccc(/C=N/N=C/c2cccc(F)c2)c1`, the Activity in test [4] was less than 70%.

Consider `Cc1cccc(C#Cc2cncnc2)c1`, for which the IC50 in test [2] is 7 nM. Further, the Activity in test [3] was determined as 100%.

In test [1], `Cc1ccc(C#Cc2cncnc2)cc1` showed an EC50 of 3300 nM. Besides, the Activity in test [4] amounted to 99%.

Turning to `Cc1cc(C#Cc2cncnc2)ccc1F`, the IC50 in test [2] amounted to 350 nM. Further, the Activity in test [3] turned out to be 100%.

For the molecule `Cc1ccc(C#Cc2cncc(Br)c2)nc1`, the Activity in test [3] amounted to 50%.

One may read the EC50 as the concentration giving half of the maximal effect. One may read the IC50 as the concentration at which inhibition is half-maximal. In general, Ki refers to a dissociation constant, usually derived from enzyme kinetics or from competition with a known ligand.
